# This is one part of a sample in which hits are shown more often than they occur.
# TbMetRS inhib: Trypanosoma brucei MetRS inhibition. purified T. brucei MetRS, ATP depletion, Kinase-Glo luminescence. hit rate 0.4% among 360,000. inhibition, % at 11.9 µM. AID 624268;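 active means inhibition above a per-plate cutoff of the control wells' mean inhibition plus 3 SD, cut at about 5.5% in these data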;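 further: 0% = DMSO wells median and 100% = median of wells with control inhibitor compound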
#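 Material: T. brucei methionyl-tRNA synthetase, purified; reagent: substrates ATP, L-methionine and bulk Escherichia coli tRNA; dosing: 11.9 µM single point; timing: 15 min plus 2 h at 25 °C; detection: luminescence of leftover ATP; evaluation: % inhibition; control set: DMSO-only wells as low control; replicates: singlicate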
# CHOP UPR activ: activators of apoptotic arm of unfolded protein response (CHOP) | CHO-CHOP luciferase reporter, UPR activation, luminescence; percent of tunicamycin response over DMSO baseline | activation, % at 10 µM | hit rate 0.34% among 330,000 | AID 449763;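 active means at 10 µM dose, activation of 40% or more, normalized to positive control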;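 further: 100% = tunicamycin at 10 µg/mL and 0% = DMSO alone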
#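 Dosing – one dose, 10 µM in 0.5% DMSO · System – CHO-CHOP cells, stable luciferase reporter of PERK-eIF2a-CHOP signalling · Input – 500 cells/well · Control set – tunicamycin 10 µg/mL final as positive, DMSO-only wells as negative · Timing – 6 h compound treatment, 37 °C · Measure – % activation vs tunicamycin · Technique – luminescence read with Steady-Glo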
# V-ATPase pHluor: alters yeast V-ATPase proton transport | S. cerevisiae, pHLuorin cytosolic pH fluorescence | response, % at 10 µM | hit rate 0.37% among 350,000; in the data active means response mostly above about 7.3%, no sharp cut-off; inactive means mostly below about 5.4%; further: actives read high
# UPR XBP1 act: activators of adaptive arm of unfolded protein response (XBP1); CHO-XBP1 luciferase reporter, IRE1-XBP1 UPR activation, luminescence; percent of tunicamycin response, DMSO as zero; hit rate 0.33% among 330,000; activation, % at 20 µM;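 active means versus positive control, 20 µM dose yields 30% or more activation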;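 further: 100% = tunicamycin at 10 µg/mL and 0% = DMSO only wells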
#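 Test system: CHO-XBP1 luciferase reporter cells | Buffer or medium: Serum-containing F12 medium, 10% FBS | Schedule: 6 h compound exposure at 37 °C, 5% CO2 | Detection: Steady-Glo luciferase glow luminescence, 10 min after reagent addition | Read-out basis: Activation, % of tunicamycin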
# CHOP inh: blocks CHOP induction under ER stress. hit rate 3.8% among 220,000. CHO-K1 CHOP-promoter luciferase, tunicamycin-induced, 15-18 h. AID 2732. inhibition, % at 10 µM;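 active means compounds that reduced the stress-induced luciferase reporter signal by more than about 70% of percent inhibition, limit read from the data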;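 further: 0% = tunicamycin plus vehicle and 100% = wells without tunicamycin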
# TbMetRS confirm: confirmation of Trypanosoma brucei MetRS inhibitors. hit rate 93% among 1,400. inhibition, % at 11.9 µM. shares compounds with TbMetRS inhib. T. brucei MetRS enzyme, luminescence (ATP depletion); in the data active means inhibition above about 7%
# Jurkat tox: counter-screen for T. brucei MetRS inhibitors: Jurkat cell cytotoxicity | inhibition, % at 8.3 µM | AID 624413 | Jurkat cells viability, ATP luminescence | shares compounds with TbMetRS inhib | hit rate 12% among 1,400; in the data active means inhibition above about 15%;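 further: 0% = vehicle and 100% = reference inhibitor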
# TbMetRS FP orth: T. brucei MetRS inhibition, orthogonal assay | purified T. brucei MetRS, fluorescence polarization | shares compounds with TbMetRS inhib | inhibition, % at 11.9 µM | hit rate 44% among 1,400; in the data active means inhibition above about 17%;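 further: 0% = vehicle wells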
# Starred values were filed as active, the others as inactive; / = no result given.
SMILES,TbMetRS inhib,CHOP UPR activ,V-ATPase pHluor,UPR XBP1 act,CHOP inh,TbMetRS confirm,Jurkat tox,TbMetRS FP orth
CCC(=O)Nc1cc(C(=O)OCc2ccc(C(=O)Oc3ccccc3)cc2)ccc1C,0,4,0,0,-19,/,/,/
Nc1cc(Oc2ccc(Cl)cc2Cl)nc(N)n1,22*,0,-2,-6,/,31*,-1,24*
O=C(CSc1nc2ccc(Cl)cc2[nH]1)NCc1ccco1,8.3*,3,-2,2,-3,13*,8,2
Cc1cccc(NC(=O)CCC(=O)N/N=C/c2ccc(O)cc2O)c1,54*,2,1,1,/,81*,0,46*
Cc1ccoc1C(=O)Nc1ccc2ccccc2c1,-1,1,1,-9,/,/,/,/
O=C(C1=C[C@@H](c2ccc3c(c2)OCO3)C[C@@H](OCCCCO)O1)N1CCN(Cc2ccc3c(c2)OCO3)CC1,18*,2,4,-1,20,55*,2,25*
O=C(COC(=O)c1cc(Cl)ccc1O)NNC(=O)c1ccccc1F,0,-1,1,-2,/,/,/,/
Cc1cc(C)c(S(C)(=O)=O)c(NN)n1,0,-1,3,-1,9,/,/,/
C(=C\c1ccccc1)/CN1CCN(C(c2ccccc2)c2ccccc2)CC1,0,0,-1,-5,23,/,/,/
Cc1nnc(Nc2ccc(C(=O)O)cc2)[nH]c1=O,6.8*,0,-1,-3,-4,14*,0,3
O=C(CNC(=O)c1cccc(Br)c1)N/N=C/c1cccs1,6.0*,0,-2,0,/,20*,3,2
O=C(Cc1ccc(Br)cc1)N/N=C/c1ccc(-c2cccc(C(=O)O)c2)o1,6.9*,0,-4,0,12,16*,0,5
CCOC(=O)C(=NC1CCS(=O)(=O)C1)NNc1ccc(Br)cc1 (stereo not drawn),15*,1,-1,6,-4,46*,-5,14
COC(=O)c1c(NC(=O)c2ccc(C(=O)c3ccccc3)cc2)sc2c1CC(C)(C)NC2(C)C,0,/,1,/,/,/,/,/
NC(=O)c1ccc(NC(=O)CSc2cn(CC(=O)N3CCOCC3)c3ccccc23)cc1,0,-1,-1,-5,/,/,/,/
CCOc1ccc(NC(=O)COC(=O)C2C3CC4OC(=O)C2C4C3)cc1 (stereo not drawn),0,1,-2,4,/,/,/,/
COc1cc(/C=C2/NC(=O)NC2=O)cc(Br)c1OCc1cccc(C(=O)O)c1,1,-2,-2,-3,5,/,/,/
CCCn1c(O)c(/C=C2\C=NN=C2c2ccccc2)sc1=S,0,2,-1,4,13,/,/,/
O=c1[nH]c2cc3ccccc3cc2nc1-c1nnnn1C1CCCC1,52*,/,/,/,/,61*,69*,40*
O=C(NCc1ccco1)C1CCCN1C(=O)Nc1ccccc1Cl (stereo not drawn),-1,0,2,-2,3,/,/,/
C=CCn1c(C)cc(C2=NNC(=NCc3ccccc3)SC2)c1C,0,4,0,1,30,/,/,/
COc1cccc(CN2CCCC(C(=O)Nc3ccc(-c4cscn4)cc3)C2)c1 (stereo not drawn),7.4*,2,-2,-1,/,28*,11,10
CCN1C[C@@H]2[C@@H]3C(=O)N(C)C(=O)[C@@H]3[C@](Cc3ccccc3)(C1=O)N2C(=O)c1ccc(Cl)c(Cl)c1,0,/,-1,/,/,/,/,/
O=C(CC(=O)Nc1cccc(F)c1)Nc1cccc(F)c1,2,4,-1,-3,/,/,/,/
N#C/C(=N\Nc1cc(Cl)cc(Cl)c1)c1nnc2n1CCCCC2,24*,1,-1,3,39,40*,6,26*
SMILES,TbMetRS inhib,CHOP UPR activ,V-ATPase pHluor,UPR XBP1 act,CHOP inh,TbMetRS confirm,Jurkat tox,TbMetRS FP orth
COc1ccc(N2CCN(C3CC(=O)N(Cc4ccccc4)C3=O)CC2)cc1 (stereo not drawn),0,1,2,1,-1,/,/,/
CCC(C(=O)NCC1CCCO1)n1nc(C)c2sc3ccccc3c2c1=O (stereo not drawn),0,-1,4,-3,/,/,/,/
Cn1c(O)c(N=NC(=S)Nc2ccccc2F)c2cc(S(=O)(=O)N3CCOCC3)ccc21,-1,/,-2,/,-110,/,/,/
O=C(NNC(=O)c1cc2ccccc2[nH]1)OCc1ccccc1,13*,0,-2,-2,/,46*,-12,19*
COc1ccccc1CC(Cc1nc2ccccc2[nH]1)c1nc2ccccc2[nH]1 (stereo not drawn),5.7*,2,0,-2,18,11*,3,3
COc1ccc(-c2nc3ccc(Br)cn3c2Cc2ccccc2)cc1OC,0,/,/,/,/,/,/,/
CCCCc1c(C)nc(Nc2ccc(OC)cc2)[nH]c1=O,0,2,4,-1,29,/,/,/
Cc1ccc(SCc2nc3ccccc3n2CC(=O)Nc2ccc(Cl)cc2)cc1,17*,-1,-5,2,45,22*,2,89*
O=C(NCc1cccc(C(F)(F)F)c1)c1cccc(S(=O)(=O)NCc2ccccc2)c1,23*,-1,1,-1,52,22*,6,8
Cc1nc2ccccc2c2oc(C(=O)N3CCc4ccccc4C3)cc12,8.7*,1,2,3,60,8.9*,6,11
Cn1cc(S(=O)(=O)N2CCOCC2)cc1C(=O)NCc1ccc(Cl)cc1,36*,0,-3,-1,/,51*,-2,28*
O=C(O)c1ccc(Nc2nc3ccc(Cl)cc3[nH]2)cc1,11*,-1,3,-1,/,44*,-3,14
CSC[C@H]1CN(Cc2cccnc2)C(=O)[C@@H]1CC(=O)Nc1ccc(Br)cc1,69*,/,-1,/,/,82*,-7,51*
NS(=O)(=O)c1ccc(CCNC(=O)Nc2ccc(Cl)c(Cl)c2)cc1,15*,0,-2,-2,37,23*,18*,19*
COc1ccc(CCNC(=O)/C=C\c2ccccc2)cc1OC,-1,1,-1,-1,5,/,/,/
CCN(CC)c1nc(Nc2ccccc2)nc(Oc2ccc(=O)[nH]n2)n1,1,2,-1,-3,25,/,/,/
CC(Oc1ccccc1C(N)=O)C(=O)Nc1ccc(S(=O)(=O)N2CCCC2)cc1 (stereo not drawn),0,3,13,-2,/,/,/,/
O=C(NCc1nc2ccccc2[nH]1)C1=C[C@H](c2ccc3c(c2)OCO3)C[C@H](OCc2ccc(CO)cc2)O1,54*,-1,0,-4,60,90*,-5,60*
Nc1[nH]c(C(=O)c2ccccc2)c(-c2ccncc2)c1C(=O)NC1CC1,-1,/,/,/,/,/,/,/

# Assay outcomes as filed in PubChem BioAssay.
